The text below walks through data of ChEMBL document CHEMBL4480406, “Discovery of an SSTR2-Targeting Maytansinoid Conjugate (PEN-221) with Potent Activity in Vitro and in Vivo” (J Med Chem, 2019).

Active and inactive are the calls of the source.

The nature of series [1]: AUC (0 to 6 hrs) in Beagle dog at 0.1 mg/kg, iv. As to conditions: in vivo. Set-up: dose 0.1 mg/kg, time < 6 hr, route intravenous. In kind it is ADME, organism-based, Canis lupus familiaris.
Series [2] has as its system NCI-H69. As to the kind of experiment: Antitumor activity against human NCI-H69 cells xenografted in CrTac:NCr-Foxn1nu mouse assessed as tumor regression at 1.3 mg/kg, iv measured up to 40 days. In kind it is functional, organism-based. In a few lines: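 Female athymic nude mice were implanted subcutaneously in the right flank with 2.5 × 10^6 NCI-H69 cells in medium/Matrigel 1:1. At 150-250 mm3, animals were randomized into groups of 10. Dosing was by tail-vein injection in 10% propylene glycol in 5 mM citrate pH 4 on the indicated days. Caliper volumes were calculated as (w2 × l)/2 and reported as mean ± SEM.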

The nature of series [3]: Half life of the compound in phosphate buffer at 1 mM in presence of GSH by LC-MS/MS analysis. As to conditions: phosphate buffer with GSH. Format: physicochemical. In a few lines: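 Conjugate, added from a 1 mM methanol stock, was incubated in 5 mM GSH at 37 °C. Aliquots taken from 30 min to 6 h were quenched into N-ethyl maleimide in 1% ethanol, and remaining parent conjugate was measured by LC-MS/MS.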

The test system of series [4] is NCI-H69. In words: Antitumor activity against human NCI-H69 cells xenografted in CrTac:NCr-Foxn1nu mouse assessed as tumor regression at 2 mg/kg, iv measured up to 40 days. In kind it is functional. The essentials:
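Female athymic nude mice were implanted subcutaneously in the right flank with 2.5 × 10^6 NCI-H69 cells (RPMI 1640/10% FBS culture) in media:Matrigel (1:1). At 150-250 mm3, mice were randomized into groups of 10. Compound in 10% propylene glycol in 5 mM citrate buffer (pH=4) was given by tail-vein i.v. injection on indicated days. Tumor volume was measured by calipers as (w2 × l)/2, reported as mean ± SEM.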
In general terms: A xenograft is tissue or cells of one species grown in another, often human tumour cells in immunodeficient mice.

Series [5] has as its target T1, Somatostatin receptor type 2 (Homo sapiens, UniProt P30874). As to the kind of experiment: Displacement of [125I]somatostatin from human SSTR2 expressed in CHO-K1 cell membranes after 240 mins. In a few lines: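 Membranes from CHO-K1 cells stably expressing human SSTR2, prepared in modified HEPES pH 7.4. Nonspecific binding was defined with 1 µM somatostatin. Bound ligand was measured by filtration, 3 washes and counting. Six test concentrations were run, top 10 nM, in five-fold dilutions.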
In general terms: In a radioligand displacement assay an active substance lowers the binding of a labelled ligand.

Series [6] concerns NCI-H524. As to the kind of experiment: Cytotoxicity in human NCI-H524 cells pre-incubated for 2 hrs in presence of 100 uM octreotide followed by compound wash out and subsequently incubated for 70 hrs by Cell Titer Glo assay. Format: functional, cell-based. In a few lines:
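Octreotide receptor-blockade variant: NCI-H524 cells (5,000/well) were pretreated with octreotide acetate for 30 min, then given compound for 2 h in a ten-point three-fold series.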
(In general: In ATP-based viability assays light output follows the ATP content of the culture.)

In series [7] the test system is NCI-H524. In words: Cytotoxicity in human NCI-H524 cells pre-incubated for 2 hrs followed by compound wash out and subsequently incubated for 70 hrs by Cell Titer Glo assay. In kind it is functional, cell-based. In a few lines: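 Cells were then spun, washed with fresh medium, resuspended and grown a further 70 h. Proliferation was read by CellTiter-Glo luminescence, and % inhibition calculated relative to vehicle. IC50 came from a four-parameter nonlinear fit.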

The nature of series [8]: Half life in Beagle dog at 0.1 mg/kg, iv. In kind it is ADME, organism-based, Canis lupus familiaris. As to conditions: in vivo.
The nature of series [9]: Toxicity in CrTac:NCr-Foxn1nu mouse xenografted with human NCI-H69 cells assessed as body weight loss at 2 mg/kg, iv measured up to 40 days. In kind it is organism-based. The note with it: in vivo, 960 h.
The nature of series [10]: Antitumor activity against human HCC33 cells xenografted in CrTac:NCr-Foxn1nu mouse assessed as tumor regression at 1 mg/kg, iv measured up to 16 days. Format: functional. The essentials: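 Female athymic nude mice received subcutaneous right-flank implants in media:Matrigel (1:1): 2.5 × 10^6 HCC-33 cells (RPMI 1640/10% FBS) or 1 x 10^7 IMR-32 cells (EMEM/10% FBS). At 150-250 mm3, mice were randomized into groups of 10. Dosing was tail-vein i.v. on indicated days in 0.1% Solutol HS 15/5% mannitol/WFI. Caliper volume was (w2 × l)/2, reported as group mean ± SEM.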

A short description of series [11]: Apparent permeability from apical to basolateral side in human Caco2 cells. In kind it is ADME, cell-based. The note with it: Caco-2.
Series [12] has as its target T2, Somatostatin receptor type 5 (Homo sapiens, UniProt P35346). As to the kind of experiment: Agonist activity at SSTR5 (unknown origin) assessed as effect on calcium flux incubated for 180 secs by FLIPR assay. Format: functional.
The target of series [13] is T1, Somatostatin receptor type 2. As to the kind of experiment: Agonist activity at SSTR2 (unknown origin) assessed as effect on calcium flux incubated for 180 secs by FLIPR assay. In kind it is functional.
In series [14] the target is Somatostatin receptor type 1 (Homo sapiens, UniProt P30872). As to the kind of experiment: Displacement of [125I]somatostatin from human SSTR1 expressed in CHO-K1 cell membranes after 120 mins.
Chain of Somatostatin receptor type 1 (P30872 whole entry): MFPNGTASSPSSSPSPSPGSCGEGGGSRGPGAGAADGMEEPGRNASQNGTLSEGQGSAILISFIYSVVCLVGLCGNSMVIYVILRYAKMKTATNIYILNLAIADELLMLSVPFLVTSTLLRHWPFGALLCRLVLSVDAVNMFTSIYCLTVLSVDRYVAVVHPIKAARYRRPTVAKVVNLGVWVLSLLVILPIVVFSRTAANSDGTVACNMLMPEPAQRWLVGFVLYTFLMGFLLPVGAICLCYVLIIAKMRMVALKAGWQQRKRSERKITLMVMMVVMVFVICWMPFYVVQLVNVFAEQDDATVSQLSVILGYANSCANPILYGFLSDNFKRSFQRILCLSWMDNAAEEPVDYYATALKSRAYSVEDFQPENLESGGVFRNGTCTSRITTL
A further series has as its system IMR-32. As to the kind of experiment: Antitumor activity against human IMR32 cells xenografted in CrTac:NCr-Foxn1nu mouse assessed as tumor regression at […], iv measured up to 20 days. Format: functional.
Series [15] can be described thus: Drug uptake in tumor of CrTac:NCr-Foxn1nu mouse xenografted with human NCI-H69 cells assessed as DM1 level at 1 mg/kg, iv measured after 24 hrs by LC-MS/MS analysis relative to DM1 alone. As to conditions: in vivo. Format: ADME, organism-based, Neoplasm. In a few lines: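 NCI-H69 subcutaneous tumors of 250-600 mm3 in nude mice, groups of 3, dosed i.v. Free DM1 was given in 10% propylene glycol/WFI, conjugates in 10% propylene glycol/5 mM citrate pH 4. Tumors were excised at 24 h and homogenized 1:4 (w/v) in 0.1 M ammonium bicarbonate pH 8.0. Homogenate was reduced with TCEP in acetonitrile (15 min, 37 °C), capped with 0.2 M NEM (15 min, 37 °C), and DM1-NEM quantified by LC-MS/MS against standards in blank tumor homogenate. Values were normalized to DM1 dose.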

Series [16] has as its target T1, Somatostatin receptor type 2. In words: Antagonist activity at SSTR2 (unknown origin) assessed as effect on agonist-induced calcium flux incubated for 180 secs by FLIPR assay. In kind it is functional.
Series [17] addresses T2, Somatostatin receptor type 5. In words: Displacement of [125I]somatostatin from human SSTR5 expressed in CHO-K1 cell membranes after 120 mins.
Series [18] addresses Somatostatin receptor type 4 (Homo sapiens, UniProt P31391). In words: Displacement of [125I]somatostatin from human SSTR4 expressed in CHO-K1 cell membranes after 120 mins.
Series [19] can be described thus: Clearance in Beagle dog at 0.1 mg/kg, iv. In kind it is ADME, organism-based, Canis lupus familiaris. The note with it: in vivo.
Series [20] can be described thus: Cmax in Beagle dog at 0.1 mg/kg, iv. In kind it is ADME, organism-based, Canis lupus familiaris. Also on record: dose 0.1 mg/kg, route intravenous. The note with it: in vivo.
Series [21] deals with Somatostatin receptor type 3 (Homo sapiens, UniProt P32745). As to the kind of experiment: Displacement of [125I]somatostatin from human SSTR3 expressed in CHO-K1 cell membranes after 120 mins.
Chain of Somatostatin receptor type 3 (P32745 whole entry): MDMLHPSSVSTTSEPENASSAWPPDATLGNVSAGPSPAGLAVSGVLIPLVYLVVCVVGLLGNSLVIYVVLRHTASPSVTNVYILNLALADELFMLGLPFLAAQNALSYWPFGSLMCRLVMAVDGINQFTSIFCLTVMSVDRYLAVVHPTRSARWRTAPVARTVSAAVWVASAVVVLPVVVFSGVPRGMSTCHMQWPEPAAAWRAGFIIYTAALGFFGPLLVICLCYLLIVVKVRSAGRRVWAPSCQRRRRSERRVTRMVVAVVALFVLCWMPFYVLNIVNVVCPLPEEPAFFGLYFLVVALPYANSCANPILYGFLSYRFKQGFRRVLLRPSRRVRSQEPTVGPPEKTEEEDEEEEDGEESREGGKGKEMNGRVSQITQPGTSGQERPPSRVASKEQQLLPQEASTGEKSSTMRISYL
Series [22] concerns the target T1, Somatostatin receptor type 2. As to the kind of experiment: Binding affinity to human SSTR2 expressed in CHO-K1 cells assessed as induction of SSTR2 internalization after 4 hrs by chemiluminescent assay. Format: cell-based.
The target of series [23] is T2, Somatostatin receptor type 5. As to the kind of experiment: Antagonist activity at SSTR5 (unknown origin) assessed as effect on agonist-induced calcium flux incubated for 180 secs by FLIPR assay. Format: functional.

T1 sequence (P30874 whole entry): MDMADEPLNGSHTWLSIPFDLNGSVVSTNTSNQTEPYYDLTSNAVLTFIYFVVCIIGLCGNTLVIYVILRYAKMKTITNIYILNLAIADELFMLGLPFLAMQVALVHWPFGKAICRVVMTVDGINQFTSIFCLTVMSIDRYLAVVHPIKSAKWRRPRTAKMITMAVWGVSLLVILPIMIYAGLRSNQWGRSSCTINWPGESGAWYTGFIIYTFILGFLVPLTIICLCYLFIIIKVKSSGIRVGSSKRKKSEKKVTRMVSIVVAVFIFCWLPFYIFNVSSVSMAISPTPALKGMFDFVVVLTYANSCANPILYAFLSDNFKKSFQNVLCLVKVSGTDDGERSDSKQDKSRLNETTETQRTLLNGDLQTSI
T2 sequence (P35346 whole entry): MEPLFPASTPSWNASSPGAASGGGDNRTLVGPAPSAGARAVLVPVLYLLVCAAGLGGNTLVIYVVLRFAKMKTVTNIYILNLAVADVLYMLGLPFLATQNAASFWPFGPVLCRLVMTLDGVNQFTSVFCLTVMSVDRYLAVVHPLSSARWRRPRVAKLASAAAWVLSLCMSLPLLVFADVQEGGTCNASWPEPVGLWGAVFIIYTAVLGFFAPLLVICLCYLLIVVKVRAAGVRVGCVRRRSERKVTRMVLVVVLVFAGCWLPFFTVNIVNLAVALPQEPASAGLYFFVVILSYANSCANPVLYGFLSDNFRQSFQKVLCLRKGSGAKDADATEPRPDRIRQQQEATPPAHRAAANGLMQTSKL
Chain of Somatostatin receptor type 4 (P31391 whole entry): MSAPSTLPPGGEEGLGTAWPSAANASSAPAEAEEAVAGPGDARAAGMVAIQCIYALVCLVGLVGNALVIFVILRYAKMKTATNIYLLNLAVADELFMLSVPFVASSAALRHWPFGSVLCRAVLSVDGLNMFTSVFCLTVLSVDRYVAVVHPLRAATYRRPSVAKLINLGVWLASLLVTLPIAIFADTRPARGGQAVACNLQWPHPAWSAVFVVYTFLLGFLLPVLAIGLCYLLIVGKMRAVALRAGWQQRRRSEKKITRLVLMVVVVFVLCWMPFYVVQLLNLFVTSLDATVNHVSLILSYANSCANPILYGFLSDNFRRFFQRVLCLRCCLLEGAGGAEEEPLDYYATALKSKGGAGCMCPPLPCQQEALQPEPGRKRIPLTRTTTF

Consider `COc1cc2cc(c1Cl)N(C)C(=O)C[C@H](OC(=O)[C@H](C)N(C)C(=O)CCSSC[C@H](NC(=O)[C@@H]1CSSC[C@H](NC(=O)[C@H](N)Cc3ccccc3)C(=O)N[C@@H](Cc3ccc(O)cc3)C(=O)N[C@H](Cc3c[nH]c4ccccc34)C(=O)N[C@@H](CCCCN)C(=O)N[C@@H]([C@@H](C)O)C(=O)N1)C(N)=O)[C@@]1(C)O[C@H]1[C@H](C)[C@@H]1C[C@@](O)(NC(=O)O1)[C@H](OC)/C=C/C=C(\C)C2`, for which, in [1], the AUC(0-t) at 6 h stood at 470 nM·h. For the same molecule, the result (in the series with NCI-H69 [2]; in [12]; in series [13]; in series [16]; in [23]) was Active. The half-life at 1000 µM in series [3] is 0.167 h. Also, the Activity is recorded as 100% in the series with NCI-H69 [4], “Non-Toxic” in [9], 100% in series [10] and 100% with IMR-32. Besides, affinity in [5] was put at a Ki of 0.022 nM. The IC50 in the series on NCI-H524 [6] is 910 nM; in the series on NCI-H524 [7], 10 nM. The molecule further gave a half-life in [8] of 2.33 h. The Papp A→B in series [11] stood at 0.18 nm/s. The Kd in [14] stood at 310 nM; in [17] it was 9.6 nM; in [18] it was 5480 nM; in series [21], 19.8 nM. Further, the Drug uptake entry in series [15] was “Active”. Besides, in series [19], the clearance was determined as 0.0996 L/h/kg. In [20], this molecule registered a Cmax of 0.708 µM. For the same molecule, the half-maximal effective concentration (EC50) in series [22] was 1 nM.

For orientation: AUC(0-t) means exposure summed from dosing to a finite time, without extrapolation to infinity. The low end stands for less exposure, the high end for more exposure. In general, half-life refers to the time needed for the level to fall by half in the phase considered. By Ki is commonly meant the equilibrium dissociation constant of an inhibitor or competing ligand from its target. A higher Ki goes with weaker binding. In general, IC50 refers to the concentration that inhibits the measured activity by half. Usually Papp A→B stands for how fast a substance crosses the layer from the apical side. By Kd is commonly meant the concentration at which binding is half-saturated. Read a low Kd as tighter binding. Broadly, the clearance is a measure of how efficiently the substance is removed, as volume per time. Read a high clearance as efficient removal. By Cmax is commonly meant the highest concentration seen after dosing. One may read the EC50 as the concentration giving half of the maximal effect.
